Test results taken from ChEMBL document CHEMBL1142527, “Tricyclic [1,2,4]triazine 1,4-dioxides as hypoxia selective cytotoxins” (J Med Chem, 2008).

Experiments:
[1] = Solubility at 22 degC in culture medium in presence of 5% fetal calf serum; assay type: physicochemical
How it was run: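 Solubility of the HCl salts is determined in culture medium containing 5% fetal calf serum at 22 °C.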

HT-29 [2] = assay: Cytotoxicity against human HT-29 cells after 4 hrs under strict hypoxic condition; assay type: functional, cell-based; conditions: Homo sapiens, HT-29, 4 h
HT-29 [3] = assay: Hypoxic cytotoxicity ratio, ratio of aerobic IC50 to anoxic IC50 for human HT-29 cells; assay type: functional
SiHa [4] = assay: Cytotoxicity against human SiHa cells after 4 hrs under strict hypoxic condition; assay type: functional, cell-based; conditions: Homo sapiens, SiHa, 4 h
SiHa [5] = assay: Hypoxic cytotoxicity ratio, ratio of aerobic IC50 to anoxic IC50 for human SiHa cells; assay type: functional
HT-29 [6] = assay: Metabolic stability in human HT-29 multicellular layer assessed as apparent first-order rate constant under anoxic condition; assay type: ADME, cell-based
How it was run: (§1)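 Stirred single-cell suspensions of anoxic HT29 cells are exposed for 3 h at a drug concentration giving roughly one log kill by 1 h. Clonogenic survival is followed, and extracellular drug is monitored by HPLC. Concentration-time data are fitted for the apparent first-order metabolic rate constant k_met, scaled to MCL cell density. CT₁₀ and M₁₀ (drug metabolized at 10% survival) are interpolated from the fitted PK/PD model.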

HT-29 [7] = assay: Cytotoxicity against human HT-29 cells assessed as AUC-time curve providing 10% surviving fraction by clonogenic assay; assay type: functional
HT-29 [8] = assay: Drug metabolism in human HT-29 cells assessed as amount of drug metabolized for one log of cell kill at their CT10 concentration for 1 hr; assay type: ADME, cell-based; conditions: ht-29, 1 h; how it was run: as §1
HT-29 [9] = assay: Drug diffusion coefficient in human HT-29 multicellular layer under 95% oxygen by liquid scintillation counting; assay type: ADME, cell-based
How it was run: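 Tissue diffusion coefficient D measured in HT29 multicellular layers held under 95% O₂ to suppress bioreductive metabolism. Reported as ×10⁻⁷ cm²s⁻¹.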

[10] = culture medium with 5% fetal calf serum, read-out: solubility

## CCNc1n[n+]([O-])c2cc3c(cc2[n+]1[O-])CC(N(C)C)C3 (stereo not drawn)
[1]; [10]
  solubility: 46 mM

## CCc1n[n+]([O-])c2cc3c(cc2[n+]1[O-])CC(CO)C3 (stereo not drawn)
[1]; [10]
  solubility: 5 mM
HT-29 [2]
  IC50: 17 µM
HT-29 [3]
  Ratio IC50: 45
SiHa [4]
  IC50: 6.5 µM
SiHa [5]
  Ratio IC50: 48
HT-29 [6]
  Activity: 0.47 min⁻¹
HT-29 [7]
  Activity: 49.7 µM·h
HT-29 [8]
  Activity: 2096 µM

## [O-][n+]1nc(NCCCN2CCOCC2)[n+]([O-])c2cc3c(cc21)CCCC3
[1]; [10]
  solubility: 49 mM
HT-29 [2]
  IC50: 6.3 µM
HT-29 [3]
  Ratio IC50: 25
SiHa [4]
  IC50: 2.6 µM
SiHa [5]
  Ratio IC50: 54
HT-29 [6]
  Activity: 0.69 min⁻¹
HT-29 [7]
  Activity: 41.6 µM·h
HT-29 [8]
  Activity: 3294 µM

## CN(C)CCNc1n[n+]([O-])c2cc3c(cc2[n+]1[O-])CCCCC3
[1]; [10]
  solubility: > 53 mM
HT-29 [2]
  IC50: 5.2 µM
HT-29 [3]
  Ratio IC50: 54
SiHa [4]
  IC50: 1.2 µM
SiHa [5]
  Ratio IC50: 88
HT-29 [6]
  Activity: 1.52 min⁻¹
HT-29 [7]
  Activity: 30.6 µM·h
HT-29 [8]
  Activity: 5404 µM

## CC1Cc2cc3c(cc2C1)[n+]([O-])c(NCCCN1CCOCC1)n[n+]3[O-] (stereo not drawn)
[1]; [10]
  solubility: > 49 mM
HT-29 [2]
  IC50: 19 µM
HT-29 [3]
  Ratio IC50: 25
SiHa [4]
  IC50: 8.4 µM
SiHa [5]
  Ratio IC50: 50
HT-29 [6]
  Activity: 0.13 min⁻¹
HT-29 [7]
  Activity: 122.9 µM·h
HT-29 [8]
  Activity: 1903 µM

## CCNc1n[n+]([O-])c2cc3c(cc2[n+]1[O-])CN(C)CC3
[1]; [10]
  solubility: > 47 mM
HT-29 [2]
  IC50: 2.6 µM
HT-29 [3]
  Ratio IC50: 59
SiHa [4]
  IC50: 1.1 µM
SiHa [5]
  Ratio IC50: 100

## [O-][n+]1nc(NCCCN2CCOCC2)[n+]([O-])c2cc3c(cc21)CCC3
[1]; [10]
  solubility: 48 mM
HT-29 [2]
  IC50: 21.4 µM
HT-29 [3]
  Ratio IC50: 20
SiHa [4]
  IC50: 8.8 µM
SiHa [5]
  Ratio IC50: 44
HT-29 [6]
  Activity: 0.19 min⁻¹
HT-29 [7]
  Activity: 76.2 µM·h
HT-29 [8]
  Activity: 1715 µM

## CC1Cc2cc3c(cc2C1)[n+]([O-])c(CCCN1CCOCC1)n[n+]3[O-] (stereo not drawn)
[1]; [10]
  solubility: 36 mM
HT-29 [6]
  Activity: 0.96 min⁻¹
HT-29 [8]
  Activity: 2059 µM

## CCN(CC)CCNc1n[n+]([O-])c2c3c(ccc2[n+]1[O-])CCC3
[1]; [10]
  solubility: > 49 mM
HT-29 [2]
  IC50: 4.2 µM
HT-29 [3]
  Ratio IC50: 17
SiHa [4]
  IC50: 0.9 µM
SiHa [5]
  Ratio IC50: 64
HT-29 [6]
  Activity: 0.97 min⁻¹
HT-29 [7]
  Activity: 35.1 µM·h
HT-29 [8]
  Activity: 3806 µM

## CN(C)CCNc1n[n+]([O-])c2c3c(ccc2[n+]1[O-])CCCC3
[1]; [10]
  solubility: 47 mM
HT-29 [2]
  IC50: 3.4 µM
HT-29 [3]
  Ratio IC50: 18
SiHa [4]
  IC50: 1 µM
SiHa [5]
  Ratio IC50: 64
HT-29 [6]
  Activity: 1.78 min⁻¹
HT-29 [7]
  Activity: 19.5 µM·h
HT-29 [8]
  Activity: 4223 µM

## CCN(CC)CCNc1n[n+]([O-])c2cc3c(cc2[n+]1[O-])OCC3
[1]; [10]
  solubility: 47 mM
HT-29 [2]
  IC50: 10 µM
HT-29 [3]
  Ratio IC50: 113
SiHa [4]
  IC50: 3.4 µM
SiHa [5]
  Ratio IC50: 122
HT-29 [6]
  Activity: 0.26 min⁻¹
HT-29 [7]
  Activity: 58 µM·h
HT-29 [8]
  Activity: 1718 µM

## [O-][n+]1nc(NCCCN2CCOCC2)[n+]([O-])c2cc3c(cc21)CCO3
[1]; [10]
  solubility: 46 mM
HT-29 [2]
  IC50: 49 µM
HT-29 [3]
  Ratio IC50: 6
SiHa [4]
  IC50: 29 µM
SiHa [5]
  Ratio IC50: 14
HT-29 [6]
  Activity: 0.23 min⁻¹
HT-29 [7]
  Activity: 82.1 µM·h
HT-29 [8]
  Activity: 2155 µM

## CN(C)CCNc1n[n+]([O-])c2cc3c(cc2[n+]1[O-])OCO3
[1]; serum
  solubility: > 50 mM
HT-29 [6]
  Activity: 0.87 min⁻¹
HT-29 [8]; 1 h
  Activity: 4310 µM

## CCc1n[n+]([O-])c2cc3c(cc2[n+]1[O-])CC(CCN1CCOCC1)C3 (stereo not drawn)
[1]; [10]
  solubility: > 51 mM
HT-29 [2]
  IC50: 3.6 µM
HT-29 [3]
  Ratio IC50: 36
SiHa [4]
  IC50: 1.3 µM
SiHa [5]
  Ratio IC50: 84
HT-29 [6]
  Activity: 0.54 min⁻¹
HT-29 [7]
  Activity: 15.8 µM·h
HT-29 [8]
  Activity: 984 µM

## [O-][n+]1nc(NCCCN2CCOCC2)[n+]([O-])c2cc3c(cc21)OCC3
[1]; [10]
  solubility: > 49 mM
HT-29 [2]
  IC50: 22 µM
HT-29 [3]
  Ratio IC50: 8
SiHa [4]
  IC50: 3.4 µM
SiHa [5]
  Ratio IC50: 28
HT-29 [6]
  Activity: 0.2 min⁻¹
HT-29 [7]
  Activity: 116 µM·h
HT-29 [8]
  Activity: 2660 µM

## Nc1n[n+]([O-])c2ccccc2[n+]1[O-] [TIRAPAZAMINE]
HT-29 [9]
  D: 4.04e-07 cm²/s
HT-29 [7]
  Activity: 24.3 µM·h
HT-29 [8]
  Activity: 1698 µM
